Tests used:
[1] = The percent remaining in human plasma after 30 min was determined; format: ADME, cell-free; settings: read-out: Stability
How it was run: (§1)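 Compound, dissolved in DMSO, was spiked into human plasma and incubated at 37 °C. Stability was read as the percentage of intact compound left after 30 min. Half-life in human plasma was taken from this same incubation.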

[2] = biological target: Plasminogen (Rattus norvegicus, UniProt Q01177); assay: Inhibitory concentration was measured against plasmin
[3] = biological target: T1, Chymase (Homo sapiens, UniProt P23946); assay: Inhibition of human Serine protease chymase
T1 sequence (P23946 whole entry): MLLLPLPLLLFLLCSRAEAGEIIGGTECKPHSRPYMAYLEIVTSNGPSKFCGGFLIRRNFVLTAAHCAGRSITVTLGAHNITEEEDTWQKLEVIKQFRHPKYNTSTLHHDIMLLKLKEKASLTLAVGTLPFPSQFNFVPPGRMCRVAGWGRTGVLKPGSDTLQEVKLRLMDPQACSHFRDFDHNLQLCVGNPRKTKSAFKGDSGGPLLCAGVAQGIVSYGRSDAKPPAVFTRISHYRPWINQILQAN

[4] = biological target: Serine protease 1 (Homo sapiens, UniProt P07477); assay: Inhibitory concentration was measured against trypsin
[5] = biological target: Chymotrypsinogen A (Bos taurus, UniProt P00766); assay: Inhibitory concentration was measured against alpha-chymotrypsin
[6] = biological target: T2, Neutrophil elastase (Homo sapiens, UniProt P08246); assay: Inhibitory concentration was measured against elastase
T2 sequence (P08246 whole entry): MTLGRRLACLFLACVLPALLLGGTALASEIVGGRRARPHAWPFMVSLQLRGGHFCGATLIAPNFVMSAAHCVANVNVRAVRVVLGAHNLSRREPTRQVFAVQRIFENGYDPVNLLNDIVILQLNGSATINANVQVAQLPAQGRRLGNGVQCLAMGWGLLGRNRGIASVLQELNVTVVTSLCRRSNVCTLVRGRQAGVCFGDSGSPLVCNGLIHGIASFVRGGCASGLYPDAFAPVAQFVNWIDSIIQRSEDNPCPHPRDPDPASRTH

[7] = biological target: Prothrombin (Homo sapiens, UniProt P00734); assay: Inhibitory concentration was measured against thrombin
[8] = The compound was evaluated for its half-life period; format: ADME; how it was run: as §1

Chain of Serine protease 1 (P07477 whole entry): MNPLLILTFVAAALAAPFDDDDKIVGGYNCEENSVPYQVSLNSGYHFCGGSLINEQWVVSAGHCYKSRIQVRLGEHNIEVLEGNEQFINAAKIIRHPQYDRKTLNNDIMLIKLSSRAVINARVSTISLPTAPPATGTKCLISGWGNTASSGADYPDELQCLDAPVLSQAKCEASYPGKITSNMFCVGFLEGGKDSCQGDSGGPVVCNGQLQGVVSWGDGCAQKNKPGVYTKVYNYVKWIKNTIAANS
Chain of Plasminogen (Q01177 97-581 limits assumed): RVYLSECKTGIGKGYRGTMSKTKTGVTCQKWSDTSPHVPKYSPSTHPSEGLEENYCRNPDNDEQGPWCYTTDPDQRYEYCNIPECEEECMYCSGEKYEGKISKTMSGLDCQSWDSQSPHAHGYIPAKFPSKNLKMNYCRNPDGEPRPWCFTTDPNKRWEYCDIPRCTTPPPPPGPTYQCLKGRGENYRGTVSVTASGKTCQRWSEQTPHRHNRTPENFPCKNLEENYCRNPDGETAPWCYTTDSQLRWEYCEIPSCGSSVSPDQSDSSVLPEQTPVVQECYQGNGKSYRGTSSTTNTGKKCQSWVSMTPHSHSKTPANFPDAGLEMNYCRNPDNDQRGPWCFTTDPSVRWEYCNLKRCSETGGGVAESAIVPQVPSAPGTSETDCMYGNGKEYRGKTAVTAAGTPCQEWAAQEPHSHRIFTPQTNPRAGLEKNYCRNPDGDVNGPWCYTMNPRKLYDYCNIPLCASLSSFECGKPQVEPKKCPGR
Chain of Plasminogen (Q01177 582-812 limits assumed): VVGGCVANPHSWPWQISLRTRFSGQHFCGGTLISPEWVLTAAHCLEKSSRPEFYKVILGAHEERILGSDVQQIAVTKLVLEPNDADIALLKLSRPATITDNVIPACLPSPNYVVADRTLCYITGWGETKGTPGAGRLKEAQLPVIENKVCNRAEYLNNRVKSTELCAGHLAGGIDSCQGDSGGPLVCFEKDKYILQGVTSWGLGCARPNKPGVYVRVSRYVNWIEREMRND

remaining at 0.5 h [1] [%]	Compound	other results
42	CO[C@@]1(NC(=O)c2ccccc2OC(C)C)C(=O)N2C(C(=O)OCc3ccc(C(=O)O)cc3)=C(CSc3nnnn3C)CO[C@@H]21	–
10	CO[C@@]1(NC(=O)Cc2ccc(O)cc2)C(=O)N2C(C(=O)OCc3cccc(C)c3)=C(CSc3nnnn3C)CO[C@@H]21	–
87	CCOc1ccccc1C(=O)N[C@]1(OC)C(=O)N2C(C(=O)OCc3ccc(C(=O)O)cc3)=C(CSc3nnnn3C)CO[C@@H]21	IC50 [2]: > 10000 nM; IC50 [3]: 27 nM; IC50 [4]: 2100 nM; IC50 [5]: 160 nM; IC50 [6]: 9500 nM; IC50 [7]: 3600 nM; half-life [8]: 1.5 h
39	CCC(C)Oc1ccccc1C(=O)N[C@]1(OC)C(=O)N2C(C(=O)OCc3ccc(C(=O)O)cc3)=C(CSc3nnnn3C)CO[C@@H]21 (stereo partly drawn)	–
26	CCCOc1ccccc1C(=O)N[C@]1(OC)C(=O)N2C(C(=O)OCc3ccc(C(=O)O)cc3)=C(CSc3nnnn3C)CO[C@@H]21	–
63	CO[C@@]1(NC(=O)c2ccccc2Oc2ccccc2)C(=O)N2C(C(=O)OCc3ccc(C(=O)O)cc3)=C(CSc3nnnn3C)CO[C@@H]21	–
11	COc1ccccc1C(=O)N[C@]1(OC)C(=O)N2C(C(=O)OCc3cccc(C)c3)=C(CSc3nnnn3CC(=O)O)CO[C@@H]21	half-life [8]: < 0.167 h
26	COc1ccccc1C(=O)N[C@]1(OC)C(=O)N2C(C(=O)OCc3ccc(C(=O)O)cc3)=C(CSc3nnnn3C)CO[C@@H]21	–

Second part, the compound before the results:

Compound	remaining at 0.5 h [1] [%]	other results
CO[C@@]1(NC(=O)Cc2ccc(O)cc2)C(=O)N2C(C(=O)OCc3cccc(C)c3)=C(CSc3nnc(C)s3)CO[C@@H]21	13	–
CO[C@@]1(NC(=O)Cc2ccc(N(C)C)cc2)C(=O)N2C(C(=O)OC(c3ccccc3)c3ccccc3)=C(CSc3nnnn3C)CO[C@@H]21	53	–
CO[C@@]1(NC(=O)Cc2ccc(O)cc2)C(=O)N2C(C(=O)OC(c3ccccc3)c3ccccc3)=C(CSc3nnnn3C)CO[C@@H]21	40	–
COc1ccccc1C(=O)N[C@]1(OC)C(=O)N2C(C(=O)OC(c3ccccc3)c3ccccc3)=C(CSc3nnnn3C)CO[C@@H]21	73	–
CO[C@@]1(NC(=O)Cc2ccc(O)cc2)C(=O)N2C(C(=O)OCc3cccc(C)c3)=C(C)CO[C@@H]21	59	IC50 [3]: > 10000 nM
CO[C@@]1(NC(=O)Cc2ccc(O)cc2)C(=O)N2C(C(=O)OCc3cccc(C)c3)=C(CSc3nnnn3CC(=O)O)CO[C@@H]21	5	–
